Experimental data from different studies.
Compare with care: the assays were run in different laboratories.
Target: Serine/threonine-protein kinase TAO1 (TAOK1, Homo sapiens, UniProt Q7L7X3)
One construct used (Q7L7X3 1-1001): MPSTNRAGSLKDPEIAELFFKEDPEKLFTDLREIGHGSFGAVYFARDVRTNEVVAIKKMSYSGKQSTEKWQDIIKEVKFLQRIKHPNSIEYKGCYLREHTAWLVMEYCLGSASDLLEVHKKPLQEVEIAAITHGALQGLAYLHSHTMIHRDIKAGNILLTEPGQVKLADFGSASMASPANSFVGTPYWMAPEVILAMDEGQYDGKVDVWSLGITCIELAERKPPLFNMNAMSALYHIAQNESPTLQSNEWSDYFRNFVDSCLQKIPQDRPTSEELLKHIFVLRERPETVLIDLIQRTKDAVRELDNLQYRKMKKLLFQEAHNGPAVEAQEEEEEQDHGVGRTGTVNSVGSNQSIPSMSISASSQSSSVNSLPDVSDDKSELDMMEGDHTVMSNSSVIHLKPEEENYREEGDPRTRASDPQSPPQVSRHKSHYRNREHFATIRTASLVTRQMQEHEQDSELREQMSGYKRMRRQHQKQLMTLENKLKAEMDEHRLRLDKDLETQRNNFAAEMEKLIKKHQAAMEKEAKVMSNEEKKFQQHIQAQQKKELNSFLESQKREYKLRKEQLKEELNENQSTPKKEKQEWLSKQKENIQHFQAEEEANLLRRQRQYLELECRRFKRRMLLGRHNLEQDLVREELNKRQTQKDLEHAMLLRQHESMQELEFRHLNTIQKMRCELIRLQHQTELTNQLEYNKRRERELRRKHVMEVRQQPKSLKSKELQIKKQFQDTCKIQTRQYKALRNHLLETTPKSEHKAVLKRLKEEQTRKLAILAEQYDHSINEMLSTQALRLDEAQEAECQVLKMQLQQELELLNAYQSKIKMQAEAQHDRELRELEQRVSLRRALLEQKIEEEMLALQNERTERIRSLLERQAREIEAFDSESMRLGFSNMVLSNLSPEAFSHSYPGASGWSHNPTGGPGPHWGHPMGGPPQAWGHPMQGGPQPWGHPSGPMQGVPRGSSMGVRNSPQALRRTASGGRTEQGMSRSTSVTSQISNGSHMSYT

CCN1CCN(Cc2ccc(C(=O)Nc3ccc(C)c(Oc4ccc5c(c4)CC(=O)N5)c3)cc2C(F)(F)F)CC1 — remaining binding (binding; competition with immobilised ligand; 1 µM): 100%
Nc1cnc(N2CCc3cc(S(=O)(=O)Nc4c(F)cc(Cl)cc4F)cc(N4CCCC4=O)c32)nc1 — remaining binding (cell-free assay; competition with immobilised ligand; 1 µM): 80%
O=C(c1ccc(Nc2ncc(Cl)c(-c3cc4ccccc4s3)n2)cc1)N1CCC(N2CCCC2)CC1 — remaining binding (binding; competition with immobilised ligand; 1 µM): 50%
O=C1NC(c2ccccn2)Sc2ccccc21 (stereo not shown) — remaining binding (cell-free assay; competition with immobilised ligand; 1 µM): 96%
COc1cnc(Nc2cccc(S(N)(=O)=O)c2)nc1N1CCN(c2ccccc2)C(=O)C1 — remaining binding (binding; competition with immobilised ligand; 1 µM): 86%
c1cnn2ncc(-c3ccnc(N4CCC45COC5)n3)c2c1 — remaining binding (binding; 1 µM): 58%
COc1cnc(Nc2cccc(S(N)(=O)=O)c2)nc1N1CCN(c2ccccc2)CC1 — remaining binding (binding; competition with immobilised ligand; 1 µM): 80%
O=C(c1ccc(Nc2ncc(Cl)c(-c3ccc(Cl)s3)n2)cc1)N1CCC(N2CCCC2)CC1 — remaining binding (binding; competition with immobilised ligand; 1 µM): 47%
O=C(Nc1c[nH]nc1C(=O)NC1CCNCC1)c1cc(F)cc(F)c1 — remaining binding (binding; competition with immobilised ligand; 1 µM): 80%
O=C(O)[C@@H]1[C@@H](Cn2nnc3ccccc3c2=O)CC[C@H]1C(=O)c1ccc(OCCC2CCOCC2)cc1 — remaining binding (cell-free assay; competition with immobilised ligand; 1 µM): 100%
CN(c1nccc(-c2cnn3ncccc23)n1)C1CC1 — remaining binding (binding; 1 µM): 100%
O=C(NCc1ncc(C(F)(F)F)cc1Cl)c1ccc2c(c1)C1(CCS(=O)(=O)CC1)[C@@H](C1CC1)N2S(=O)(=O)c1ccc(F)cc1 — remaining binding (cell-free assay; competition with immobilised ligand; 1 µM): 91%
CN(CCCC(F)(F)F)c1nccc(-c2cnn3ncccc23)n1 — remaining binding (binding; 1 µM): 100%
CC(=O)Nc1c(C(C)=O)c(=O)n(C)c2nc(-c3ccc(Cl)cc3Cl)c(-c3ccc(Cl)cc3)cc12 — remaining binding (cell-free assay; competition with immobilised ligand; 1 µM): 89%
C[C@@H]1CCN(c2nccc(-c3cnn4ncccc34)n2)C1 — remaining binding (binding; 1 µM): 83%
CN([C@@H]1CCc2c(CC(=O)O)c3ccccc3n2C1)S(=O)(=O)c1ccc(F)cc1 — remaining binding (cell-free assay; competition with immobilised ligand; 1 µM): 93%
F[C@@H]1CCN(c2nccc(-c3cnn4ncccc34)n2)C1 — remaining binding (binding; 1 µM): 100%
C[C@@H](c1ccc(-n2cnc3c(N)ncnc32)cc1)N1CCc2nn(C)c(Cc3ccccc3)c2C1=O — remaining binding (binding; competition with immobilised ligand; 0.1 µM): 90%
CN(C)c1nccc(-c2cnc3ncccn23)n1 — remaining binding (binding; 1 µM): 59%
O=C(NCCCN1CCOCC1)c1ccc(Nc2nccc(-c3cc4ccccc4s3)n2)cc1 — remaining binding (binding; competition with immobilised ligand; 1 µM): 82%
N[C@@H]1CCN(c2nccc(-c3cnn4ncccc34)n2)C1 — remaining binding (binding; 1 µM): 100%
CNC(=O)c1ccccc1Nc1cc(Nc2ccc(N3CCOCC3)cc2OC)ncc1C(F)(F)F — remaining binding (binding; competition with immobilised ligand; 1 µM): < 10%
